Changes are numbered by the printed parent chain. pIC50: −log10 of the molar value. Activity calls are given as the source filed them. Unless noted, the rule behind the calls is not given here.
What was measured:
[1] = molecular target: T1, Lysosomal acid glucosylceramidase (Homo sapiens, UniProt P04062, N409S); assay: Inhibition of glucocerebrosidase N370S mutant in Gaucher patient spleen homogenate using 4-methylumbellifereno-Glc as substrate incubated for 5 mins prior to substrate addition measured after 30 to 45 mins by fluorimetric analysis
[2] = molecular target: T2, Lysosomal acid glucosylceramidase (Homo sapiens, UniProt P04062); assay: Inhibition of wild type glucocerebrosidase in human spleen homogenate using 4-methylumbellifereno-Glc as substrate incubated for 5 mins prior to substrate addition measured after 20 mins by fluorimetric analysis; assay type: tissue-based
T2 sequence (P04062 whole entry): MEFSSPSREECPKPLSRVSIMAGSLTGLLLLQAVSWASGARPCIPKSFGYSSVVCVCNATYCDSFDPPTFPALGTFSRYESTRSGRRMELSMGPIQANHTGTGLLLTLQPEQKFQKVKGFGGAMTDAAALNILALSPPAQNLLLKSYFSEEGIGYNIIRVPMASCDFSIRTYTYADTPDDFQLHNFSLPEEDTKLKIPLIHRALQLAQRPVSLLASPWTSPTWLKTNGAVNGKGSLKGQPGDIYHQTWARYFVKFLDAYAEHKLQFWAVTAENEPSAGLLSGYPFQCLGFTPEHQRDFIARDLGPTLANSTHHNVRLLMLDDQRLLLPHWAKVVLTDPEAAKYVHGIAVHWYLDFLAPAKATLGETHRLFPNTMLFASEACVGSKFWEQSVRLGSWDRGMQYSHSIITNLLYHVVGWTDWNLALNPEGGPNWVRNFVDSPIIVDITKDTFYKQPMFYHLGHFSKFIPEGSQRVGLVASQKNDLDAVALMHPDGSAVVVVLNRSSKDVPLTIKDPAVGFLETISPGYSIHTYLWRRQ

[3] = molecular target: T1, Lysosomal acid glucosylceramidase; assay: Inhibition of glucocerebrosidase N370S mutant using 4-methylumbellifereno-Glc as substrate incubated for 5 mins prior to substrate addition measured after 20 mins by fluorimetric analysis
[4] = molecular target: T2, Lysosomal acid glucosylceramidase; assay: Inhibition of wild type glucocerebrosidase using 4-methylumbellifereno-Glc as substrate incubated for 5 mins prior to substrate addition measured after 20 mins by fluorimetric analysis
[5] = molecular target: T3, Lysosomal acid glucosylceramidase (Homo sapiens) (UniProt P04062); assay: Ratio of half-maximal activation concentration for wild type glucocerebrosidase to half-maximal activation concentration for wild type glucocerebrosidase in human spleen homogenate; assay type: tissue-based
T3 sequence (whole entry): T2 sequence (P04062 whole entry)

[6] = molecular target: T3, Lysosomal acid glucosylceramidase (Homo sapiens); assay: Activation of wild type glucocerebrosidase using resorufin beta-D-glucopyranoside as substrate incubated for 5 mins prior to substrate addition measured after 30 to 45 mins by fluorimetric analysis
How it was run: (§1)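 Purified recombinant enzyme at 5 nM final: wt in citrate/KH₂PO₄ pH 5.9, N370S at pH 7, with 0.01% Tween-20. Compound was preincubated 5 min at room temperature. Resorufin β-D-glucopyranoside was 15 μM final for 30−45 min at 37 °C, stopped with Tris-HCl pH 8.0. Read-out was fluorescence at Ex 573/Em 610 nm.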

[7] = Activation of alpha-galactosidase using 4-MU-alpha-galactose as substrate
[8] = molecular target: T3, Lysosomal acid glucosylceramidase (Homo sapiens); assay: Activation of wild type glucocerebrosidase using 4methylumbelliferone-Glc as substrate assessed as half-maximal activation concentration incubated for 5 mins prior to substrate addition measured after 30 to 45 mins by fluorimetric analysis
How it was run: (§2)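 Purified recombinant enzyme at 5 nM final: wt in citrate/KH₂PO₄ pH 5.9, N370S at pH 7, both with 0.01% Tween-20. Compound was titrated 0.5 nM to 58 μM and preincubated 5 min at room temperature. Reaction used 1 mM 4MU-Glc for 30−45 min at 37 °C and was stopped at pH 10. Read-out was fluorescence at Ex 365/Em 440 nm.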

[9] = test system: T4, Lysosomal acid glucosylceramidase (Homo sapiens), P04062 [N409S]; assay: Activation of glucocerebrosidase N370S mutant using resorufin beta-D-glucopyranoside as substrate incubated for 5 mins prior to substrate addition measured after 30 to 45 mins by fluorimetric analysis
T4 sequence (whole entry): T2 sequence (P04062 whole entry) with N409S
How it was run: as §1

[10] = test system: T4, Lysosomal acid glucosylceramidase (Homo sapiens), P04062 [N409S]; assay: Activation of glucocerebrosidase N370S mutant using 4methylumbelliferone-Glc as substrate assessed as half-maximal activation concentration incubated for 5 mins prior to substrate addition measured after 30 to 45 mins by fluorimetric analysis
How it was run: as §2

[11] = molecular target: Lysosomal alpha-glucosidase (Homo sapiens) (UniProt P10253); assay: Activation of alpha-glucosidase using 4-MU-alpha-glucose as substrate
Homo sapiens = species: Homo sapiens; assay: Ratio of half-maximal activation concentration for glucocerebrosidase N370S (unknwon origin) to half-maximal activation concentration for glucocerebrosidase N370S in Gaucher patient spleen homogenate; assay type: tissue-based
[12] = molecular target: T3, Lysosomal acid glucosylceramidase (Homo sapiens); assay: Activation of wild type glucocerebrosidase in human spleen homogenate using 4methylumbelliferone-Glc as substrate assessed as half-maximal activation concentration incubated for 5 mins prior to substrate addition measured after 30 to 45 mins by fluorimetric analysis; assay type: tissue-based
How it was run: (§3)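 Spleen homogenate (27 μg final) in pH 5 citrate/phosphate buffer with KCl, NaCl, MgCl₂ and 0.01% Tween-20. Compound was titrated 0.5 nM to 58 μM and preincubated 5 min at room temperature. Reaction used 1 mM 4MU-Glc for 30−45 min at 37 °C and was stopped with NaOH/glycine pH 10. Read-out was fluorescence at Ex 365/Em 440 nm. AC₅₀ is the average of N = 2.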

[13] = test system: T4, Lysosomal acid glucosylceramidase (Homo sapiens), P04062 [N409S]; assay: Activation of glucocerebrosidase N370S mutant in Gaucher patient spleen homogenate using resorufin beta-D-glucopyranoside as substrate incubated for 5 mins prior to substrate addition measured after 30 to 45 mins by fluorimetric analysis; assay type: tissue-based
How it was run: (§4)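 Spleen homogenate (27 μg final) in pH 5 citrate/phosphate buffer with 0.01% Tween-20. Compound was titrated 0.5 nM to 58 μM and preincubated 5 min at room temperature. Resorufin β-D-glucopyranoside was 15 μM final, incubated 30−45 min at 37 °C and stopped with 1 M Tris-HCl pH 8.0. Read-out was fluorescence at Ex 573/Em 610 nm.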

[14] = test system: T4, Lysosomal acid glucosylceramidase (Homo sapiens), P04062 [N409S]; assay: Activation of glucocerebrosidase N370S mutant in Gaucher patient spleen homogenates using 4-methylumbelliferone-Glc as substrate assessed as half-maximal activation concentration incubated for 5 mins prior to substrate addition measured after 30 to 45 mins by fluorimetric analysis; assay type: tissue-based
How it was run: as §3

[15] = molecular target: T3, Lysosomal acid glucosylceramidase (Homo sapiens); assay: Activation of wild type glucocerebrosidase in human spleen homogenate using resorufin beta-D-glucopyranoside as substrate incubated for 5 mins prior to substrate addition measured after 30 to 45 mins by fluorimetric analysis; assay type: tissue-based
How it was run: as §4

[16] = molecular target: T1, Lysosomal acid glucosylceramidase; assay: Inhibition of glucocerebrosidase N370S mutant in Gaucher patient spleen homogenate using 4-methylumbellifereno-Glc as substrate incubated for 5 mins prior to substrate addition measured after 20 mins by fluorimetric analysis; assay type: tissue-based
[17] = test system: T4, Lysosomal acid glucosylceramidase (Homo sapiens), P04062 [N409S]; assay: Activation of Glucocerebrosidase N370S/N370S mutant translocation to lysosome in Gaucher patient dermal fibroblasts incubated for 6 days by LAMP2 colocalization-based laser scanning confocal microscopic analysis relative to vehicle-treated control
How it was run: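 N370S/N370S Gaucher dermal fibroblasts were treated 6 days at 1, 5 or 25 μM, with DMSO vehicle control. Cells were fixed in 3% paraformaldehyde, permeabilized with Triton-X and stained with anti-GCase R386 (Alexa555), anti-LAMP-2 (Alexa488) and DAPI. Confocal imaging used constant laser settings, scoring GCase/LAMP-2 colocalization.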

[18] = test system: T4, Lysosomal acid glucosylceramidase (Homo sapiens), P04062 [N409S]; assay: Activation of glucocerebrosidase N370S mutant using 4-methylumbelliferone-beta-Glc as substrate incubated for 5 mins prior to substrate addition measured after 30 to 45 mins by HPLC analysis
How it was run: (§5)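 N370S/N370S patient spleen homogenate at 140 μg/well. Compound was tested at 9 concentrations, 1:2 dilutions from 50 μM. Substrate was 2 mM 4MU-Glc or the C12-BODIPY substrate at 25 μM; other conditions as the plate assay. Stopped reactions were separated on C18 HPLC with fluorescence detection: 4MU at 365/440 nm, C12-BODIPY-Cer at 506/540 nm.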

[19] = test system: T4, Lysosomal acid glucosylceramidase (Homo sapiens), P04062 [N409S]; assay: Activation of glucocerebrosidase N370S mutant using C12-BODIPY-GlcCer as substrate assessed as half-maximal activation concentration incubated for 5 mins prior to substrate addition measured after 30 to 45 mins by HPLC analysis
How it was run: as §5

Liver [20] = assay: Metabolic stability in CD1 mouse liver microsomes assessed as compound remaining at 1 uM after 60 mins by LC/MS/MS analysis in presence of NADPH; assay type: ADME, Microsome; conditions: 1 h
How it was run: (§6)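 Compound at 1 μM was incubated in duplicate with CD-1 mouse liver microsomes at 37 °C in 100 mM potassium phosphate pH 7.4 with 3 mM MgCl₂, with or without 2 mM NADPH, for 60 min. Reaction was quenched in cold acidified MeCN with internal standard. Parent was quantified by LC−MS/MS as percent of time zero.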

Liver [21] = assay: Metabolic stability in CD1 mouse liver microsomes assessed as compound remaining at 1 uM after 60 mins by LC/MS/MS analysis in absence of NADPH; assay type: ADME, Microsome; conditions: 1 h
How it was run: as §6

Compound | Ratio [5] | Activity [6] | Activity [7] | Activity [9] | Activity [11] | Ratio (Homo sapiens) | Activity [13] | Activity [14] | Activity [15] | also measured
COc1ccc(Cl)cc1Nc1nc(NCCO)nc(N2CCCC2)n1 |  |  |  |  |  |  |  |  |  | IC50 [1]: Not Active
S=C(NCCCc1c[nH]cn1)NCCCN(Cc1ccc(Cl)c(Cl)c1)c1ccc(Br)cn1 |  |  |  |  |  |  |  |  |  | pIC50 [2]: 6.44; pIC50 ([3]; read-out: IC50): 5.60; pIC50 [4]: 6.15
O=S(=O)(c1ccc2ccccc2c1)N1CCN(c2nc(-c3cccs3)nc3ccccc23)CC1 |  |  |  |  |  |  |  |  |  | pIC50 [2]: 6.55; IC50 [3]: Not Active; pIC50 [4]: 5.05; pIC50 [16]: 6.48
Cc1cc(C)n2ncc(C(=O)NCCCCO)c2n1 |  |  | inactive |  | inactive |  |  | inactive |  | Activity [17]: inactive
Cc1cc(C)n2ncc(C(=O)Nc3ccc(C(F)(F)F)cc3)c2n1 |  |  | inactive |  | inactive |  |  | 1.46 µM |  | Activity [18]: Dose-dependent effect; Activity [19]: inactive; Stability (Liver [20]): 83%; Stability (Liver [21]): 100%
O=C(Nc1ccccc1Sc1ccccc1)c1cnn2c(C(F)F)cc(C3CC3)nc12 | 3 | inactive | inactive | inactive | inactive | 3 | inactive | 4.6 µM | inactive | Activity [18]: Dose-dependent effect; Activity [19]: inactive
CCc1nnc(NC(=O)c2ccc(NS(=O)(=O)c3ccccc3)cc2)s1 |  |  |  |  |  |  |  |  |  | IC50 [1]: Not Active

Further lines, with some results ahead:

Ratio [5] | Activity [6] | Activity [7] | Activity [9] | Activity [11] | Ratio (Homo sapiens) | Activity [13] | Activity [14] | Activity [15] | Compound | also measured
3 | inactive | inactive | inactive | inactive | 3 | inactive | 3.66 µM | inactive | Cc1cc(C)n2ncc(C(=O)Nc3ccc(Cl)c(Cl)c3)c2n1 | Activity [8]: 14.1 µM; Activity [10]: 15.9 µM; Activity [12]: 4.47 µM
3 | inactive | inactive | inactive | inactive | 3 | inactive | 2.24 µM | inactive | CCc1ccc(NC(=O)c2cnn3c(C(F)F)cc(C)nc23)cc1 | 
 |  | inactive |  | inactive |  |  | 2.06 µM |  | Cc1cc(C)n2ncc(C(=O)Nc3ccc(Br)cc3)c2n1 | Activity [18]: Dose-dependent effect; Activity [19]: inactive; Stability (Liver [20]): 12%; Stability (Liver [21]): 86%
3 | inactive | inactive | inactive | inactive | 3 | inactive |  | inactive | CCC(C)c1ccc(NC(=O)c2cnn3c(C(F)F)cc(C)nc23)cc1 (configuration not stated) | 

Source: ChEMBL document CHEMBL2169863, “Discovery, structure-activity relationship, and biological evaluation of noninhibitory small molecule chaperones of glucocerebrosidase” (J Med Chem, 2012)
